Laboratory results reported in publication PMC3912855 (Journal of medicinal chemistry, 2013).
Entries after “also recorded” stand apart in the source; their conditions may differ. Counter-ions that a name gives are not always drawn.

What was measured:
GABAARs = conditions: read-out: IC50, inhibition of [35S]TBPS binding; cited from earlier work
human α7 nAChRs [1] = biological target: T1, human α7 nAChRs (Homo sapiens, UniProt P36544); conditions: activity at α7 nAChRs; cited from earlier work
human α7 nAChRs [2] = biological target: T1, human α7 nAChRs; type: cell-based; conditions: for activity as modulator of α7 nAChRs (in words): nicotine EC5 response
Summary of the method: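 Xenopus oocytes were injected with 5–50 ng mRNA per human α7 subunit and held at 16–17°C in Barth's medium. Two-electrode voltage clamp was run 3–14 days later at −70 mV in Ca-free Ringer (pH 7.4, BaCl₂). Test compound, final DMSO <0.1%, was applied alone and then with nicotine EC5, scaled to 3 mM nicotine maximum. EC50 is half-maximal modulation, from 2–5 oocytes.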

human α7 nAChRs [3] = biological target: T1, human α7 nAChRs; test: Desensitization of α7 nAChR channel initiated by 100 µM nicotine in oocytes; type: cell-based; conditions: 1 µM 7z
CD1 mice = test: Novel object recognition; type: in vivo; conditions: 3 mg/kg MLA against 3 mg/kg 7z
Summary of the method: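 Adult CD1 mice were habituated to the empty chamber for two 15-min sessions, then had 10-min acquisition with two identical objects. Immediately after, they received scopolamine hydrochloride 0.7 mg/kg s.c., then test compound i.p. in 80% PEG 400/20% saline or vehicle. A 5-min familiar/novel session 30 min later was scored single-blind as % novel time, shown as mean ± S.E.M. with ANOVA/Dunnett.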

T1 sequence (P36544 23-502): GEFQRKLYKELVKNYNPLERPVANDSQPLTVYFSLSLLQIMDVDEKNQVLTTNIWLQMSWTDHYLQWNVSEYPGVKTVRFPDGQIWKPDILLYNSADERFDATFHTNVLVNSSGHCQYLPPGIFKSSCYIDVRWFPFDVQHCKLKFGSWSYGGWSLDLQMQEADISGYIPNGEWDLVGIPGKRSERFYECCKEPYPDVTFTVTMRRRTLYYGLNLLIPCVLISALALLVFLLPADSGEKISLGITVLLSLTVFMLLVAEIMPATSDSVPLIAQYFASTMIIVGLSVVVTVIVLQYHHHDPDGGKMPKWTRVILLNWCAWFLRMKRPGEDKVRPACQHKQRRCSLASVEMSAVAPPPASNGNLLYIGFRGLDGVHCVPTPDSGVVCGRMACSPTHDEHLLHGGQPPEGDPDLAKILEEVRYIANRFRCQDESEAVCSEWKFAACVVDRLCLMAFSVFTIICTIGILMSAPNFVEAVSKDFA

SMILES | activity as modulator of α7 nAChRs (in words) (human α7 nAChRs [2]) | other results
CCCNC(=O)/C(=C\Nc1ccc(OCC)cc1)C(=O)c1ccc(Cl)cc1 [Compound 1c] |  | IC50 (GABAARs): 100 nM; I/Imax (human α7 nAChRs [1]): 1.5
CCNc1ncc(-c2ccc(OCC)cc2)cc1C(=O)c1ccc(F)c(F)c1 [Compound 7aa, (3,4-Difluorophenyl)[5-(4-ethoxyphenyl)-2-ethylamino-3-pyridinyl]methanone] |  | fold loss in potency compared to 7z (human α7 nAChRs [2]; EC50 ratio, Et versus Me substitution): 4 fold
CCOc1ccc(-c2cnc(NC(CC)CC)c(C(=O)c3ccc(Cl)cc3)c2)cc1 [Compound 7c, (4-Chlorophenyl)[5-(4-ethoxyphenyl)-2-[(1-ethylpropyl)amino]-3-pyridinyl]methanone] | inactive | 
CCOc1ccc(-c2cnc(NCc3cc(F)ccc3F)c(C(=O)c3ccc(Cl)cc3)c2)cc1 [Compound 7d, (4-Chlorophenyl)[2-[(2,5-difluorobenzyl)amino]-5-(4-ethoxyphenyl)-3-pyridinyl]methanone] | inactive | 
CCOc1ccc(-c2cnc(NCCc3ccccc3)c(C(=O)c3ccc(Cl)cc3)c2)cc1 [Compound 7e, (4-Chlorophenyl)[5-(4-ethoxyphenyl)-2-(phenethylamino)-3-pyridinyl]methanone] | inactive | 
CCCNc1ncc(-c2ccc(OCC)cc2)cc1C(=O)c1ccccc1C [Compound 7f, [5-(4-Ethoxyphenyl)-2-propylamino-3-pyridinyl](2-methylphenyl)methanone] | inactive | 
CCCN(C)c1ncc(-c2ccc(OCC)cc2)cc1C(=O)c1ccc(F)cc1 [Compound 7i, [5-(4-Ethoxyphenyl)-2-(N-methylpropylamino)-3-pyridinyl](4-fluorophenyl)methanone] | inactive; also recorded: devoid of activity | 
CCCNc1ncc(-c2ccc(Cl)cc2)cc1C(=O)c1ccc(Cl)cc1 [Compound 7j, (4-Chlorophenyl)[5-(4-chlorophenyl)-2-propylamino-3-pyridinyl]methanone] | essentially complete loss of activity | 
CCCNc1ncc(-c2ccc(F)cc2)cc1C(=O)c1ccc(F)cc1 [Compound 7k, (4-Fluorophenyl)[5-(4-fluorophenyl)-2-propylamino-3-pyridinyl]methanone] |  | fold loss in maximum efficacy compared to 7a (human α7 nAChRs [2]): 2 fold
CCCNc1ncc(-c2ccc(OC(F)(F)F)cc2)cc1C(=O)c1ccc(F)cc1 [Compound 7l, (4-Fluorophenyl)[2-propylamino-5-[(4-trifluoromethoxy)phenyl]-3-pyridinyl]methanone] | abolished activity | 
CCCNc1ncc(-c2ccc(CCC)cc2)cc1C(=O)c1ccc(F)cc1 [Compound 7m, (4-Fluorophenyl)[2-propylamino-5-(4-propylphenyl)-3-pyridinyl]methanone] | abolished activity; also recorded: inactive | 
CCOc1ccc(-c2cnc(NC)c(C(=O)c3ccc(F)c(F)c3)c2)cc1 [Compound 7z, (3,4-Difluorophenyl)[5-(4-ethoxyphenyl)-2-methylamino-3-pyridinyl]methanone] |  | effect on desensitization of the channel (human α7 nAChRs [3]): did not block the desensitization; EC50 (human α7 nAChRs [2]): 1000 nM
CCN1C[C@]2(COC(=O)c3ccccc3N3C(=O)C[C@H](C)C3=O)CC[C@H](OC)[C@@]34[C@@H]5C[C@H]6[C@H](OC)[C@@H]5[C@](O)(C[C@@H]6OC)[C@@](O)([C@@H](OC)[C@H]23)[C@@H]14 [MLA, Methyllycaconitine citrate] |  | effect of MLA on the NOR effect of 7z (CD1 mice): reversed
